PDI inh – blocks human protein disulfide isomerase activity | PDI insulin aggregation turbidity, A650, 90 min | inhibition, % at 10 µM | 350,000 tested, 0.052% active;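 active = mean inhibition across replicates of 30% or more, whatever share of single replicates reach that level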
FN deposition inh – fibronectin deposition inhibition | AID 743247 | AH1F fibroblasts, Alexa488-fibronectin deposition fluorescence, overnight | inhibition, % at 12.6 µM | 350,000 tested, 0.086% active;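 active = mean inhibition across replicates of 30% or more, regardless of how many single replicates reach that level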;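 note: positive control wells lacked labelled fibronectin entirely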
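Material: AH1F fibroblast monolayer depositing Alexa488-labelled fibronectin into matrix / Amount: 10000 AH1F cells per well / Signal: fluorescence 485/525 nm / Medium: DMEM, 2% serum / Compound: single dose, pinned / Incubation: 1 h cell adhesion before compound, then overnight fibronectin incubation / Reagent: Alexa488-FN, 24 nM final / Read-out: inhibition of fibronectin deposition signal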
ERp5 inh – blocks human ERp5 reductase activity on insulin; inhibition, % at 9.99 µM; AID 651711; 350,000 tested, 0.05% active; ERp5 insulin aggregation, absorbance 650 nm, 90 min;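 active = mean replicate inhibition above about 25%, with every replicate also reaching it, limit read from the data, passing the limit was not always enough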
FGF22 binding – binders of recombinant human FGF22 by thermal shift. 340,000 tested, 1.5% active. AID 651658. Q9HCT0. activity (Tm shift, normalised), % at 9.99 µM. SYPRO orange fluorescence; percent of sucrose octasulfate shift, DMSO zero;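 active = mean Tm shift, scaled 0 neutral to 100 positive control, at about 1.3% or above, every replicate too, limit read from the data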
ARNT-TACC3 inh – disrupts binding between human ARNT and TACC3; Q9Y6A5; AlphaScreen His-ARNT PAS-B/GST-TACC3 binding, luminescence; TACC3 fragment carries E629A point mutation; inhibition, % at 9.99 µM; 390,000 tested, 0.66% active; AID 623870;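 active = mean inhibition of replicates at least 50% and at least half of replicates each reaching 50%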;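 note: 0% = complete ARNT plus TACC3 wells and 100% = ARNT alone without TACC3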
MLL AF4-AF9 inh – inhibitors of human MLL-AF4/AF9 interaction | inhibition, % at 10 µM | P42568 | 350,000 tested, 0.47% active | AlphaScreen, biotin-AF4 peptide binding to FLAG-AF9;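 active = every replicate reaching a set inhibition limit, whatever the replicate mean, cut at about 25% in these data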;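 note: 0% = plate neutral control median and 100% = total signal loss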
Target sequence (P42568 whole entry, looked up): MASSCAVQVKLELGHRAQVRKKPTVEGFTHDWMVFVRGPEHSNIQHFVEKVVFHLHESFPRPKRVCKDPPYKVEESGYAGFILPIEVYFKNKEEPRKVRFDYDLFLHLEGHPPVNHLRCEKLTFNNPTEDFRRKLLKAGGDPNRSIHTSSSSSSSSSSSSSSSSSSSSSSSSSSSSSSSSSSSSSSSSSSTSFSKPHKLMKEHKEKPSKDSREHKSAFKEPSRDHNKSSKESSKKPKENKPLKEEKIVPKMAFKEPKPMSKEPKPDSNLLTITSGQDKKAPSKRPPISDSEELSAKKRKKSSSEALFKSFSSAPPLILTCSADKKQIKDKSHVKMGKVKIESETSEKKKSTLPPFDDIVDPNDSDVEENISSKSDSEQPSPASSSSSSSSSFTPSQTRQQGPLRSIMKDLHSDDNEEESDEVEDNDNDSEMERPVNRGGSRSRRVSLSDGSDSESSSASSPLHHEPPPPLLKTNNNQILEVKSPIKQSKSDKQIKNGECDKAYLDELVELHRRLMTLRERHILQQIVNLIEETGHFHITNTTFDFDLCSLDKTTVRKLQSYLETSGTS
* marks the source's active call; other numbers are inactive results; . = not tested or not shown. This is a sample that favours compounds with a hit; in the whole collection about 2.1% have one here.

SMILES	PDI inh	FN deposition inh	ERp5 inh	FGF22 binding	ARNT-TACC3 inh	MLL AF4-AF9 inh
COc1ccc(C2N(c3ccc(Cl)cc3)C(=O)C3CCCN32)cc1 (stereo not given)	.	-2	-5	0	30*	-1
CCCC(=O)NC(=S)Nc1cccc(-c2nc3ncccc3o2)c1	-2	-3	4	43*	-1	-1
O=C(CSc1ccc(Cl)cc1)NC(=O)c1ccccc1	8	2	7	0	.	1
CCNC(=O)CSc1nnc(CN2CCCCCC2=O)n1-c1ccccn1	-4	4	-1	43*	4	-1
N#C/C(=C\c1ccc(OCc2ccc(C(=O)O)cc2)cc1)C(=O)NCc1ccccc1	5	22	-1	0	-4	-27
CSc1nc(C)cc(OCC(=O)N/N=C/c2ccccc2O)n1	1	14	.	.	49*	.
CC(C)(Cc1cccc(CC(C)(C)C(=O)O)c1)C(=O)O	-1	1	2	17*	-32	-3
COc1ccc2c3c([nH]c2c1)[C@@H](CO)N(C(=O)Nc1ccc(F)cc1)CC31CN(C(=O)Cc2ccncc2)C1	.	.	-1	0	.	-2
Cc1ccc(SCCN)cc1C	8	-5	-8	43*	-14	1
COc1cc2[nH]c(=S)nc(NCCC(C)C)c2cc1OC	-9	9	-7	0	64*	-2
Cc1ccc(S(=O)(=O)Nc2ccc3c(c2)CC(=O)N([C@@H](C)CO)C[C@@H](C)[C@H](CN(C)S(=O)(=O)c2c(C)noc2C)O3)cc1	.	.	2	0	1	8
CC#CC[N+](C)(C)CCCCCCCC	5	-2	2	0	8	-2
O=C1CNC(=S)N1Cc1ccccc1	-2	-10	-1	43*	-7	-1
CN1CCN(NC(=S)NC2CCCC2)CC1	6	2	5	43*	-4	-2
O=C(COC(=O)C1CC(=O)N(Cc2ccccc2)C1)Nc1cccc([N+](=O)[O-])c1 (stereo not given)	5	0	1	0	-2	7
CCC(=O)N1CCC2(CC1)CN(Cc1nccs1)[C@@H](CO)c1c2c2ccc(OC)cc2n1C	.	.	-9	0	.	0
O=C1CCCN1c1nccs1	7	11	-2	44*	0	-9
O=C(/C=C/c1ccc(OCCCF)cc1)Nc1ccnc(-c2cccnc2)n1	-3	-13	-2	44*	-11	-2
Cc1ncc(CO)c(/C=N/NC(=S)Nc2cccc(Cl)c2)c1O	-5	.	.	.	.	.
Cn1nnnc1Sc1ncnc2scc(-c3ccc(Cl)cc3)c12	-5	11	0	0	.	0
O=C(CCCCCCC(=O)c1ccccc1)c1ccccc1	-3	-2	2	43*	.	-2
N#Cc1c(NC(=O)C2CC(c3c(F)cccc3Cl)=NO2)sc2c1CCC2 (stereo not given)	-2	.	.	.	1	.
O=C(N/N=C/c1ccc(N2CCOCC2)c([N+](=O)[O-])c1)c1ccc(F)cc1	-6	3	.	.	4	.
Cc1ccc(S(=O)(=O)Nc2ccc3c(c2)C(=O)N(C)[C@H]2CC[C@@H](CC(=O)O)O[C@H]2CO3)cc1	.	-10	-3	0	-6	1
O=C1C=CC(=O)N1Cc1ccccc1	-5	-10	-5	0	0	48*
O=C(CN1CCOc2ccccc21)NCc1ccco1	.	3	-2	0	0	1
Cc1ccc(NS(=O)(=O)c2ccc(C(=O)N3CCN(c4ccccn4)CC3)cc2)cc1	12	.	.	.	2	.
